Experimental data taken from paper PMC3220761 (ACS chemical biology, 2011).
Values joined by “and” are separate entries in the source; they are usually repeats but may differ in a detail not shown here. Equal entries are not always repeated. Where two headings read alike, the source gives them in different places.

T1: α/β1 20S proteasome complex (Salinispora tropica, UniProt A4X744)
T1 sequence (A4X744 54-279): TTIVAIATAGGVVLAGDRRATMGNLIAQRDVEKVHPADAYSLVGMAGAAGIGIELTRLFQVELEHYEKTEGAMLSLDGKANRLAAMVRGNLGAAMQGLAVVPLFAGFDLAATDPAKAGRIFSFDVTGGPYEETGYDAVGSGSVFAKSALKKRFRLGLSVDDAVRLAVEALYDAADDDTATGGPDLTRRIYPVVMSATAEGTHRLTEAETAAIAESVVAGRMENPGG
T1 sequence (A4X745 1-260 partner): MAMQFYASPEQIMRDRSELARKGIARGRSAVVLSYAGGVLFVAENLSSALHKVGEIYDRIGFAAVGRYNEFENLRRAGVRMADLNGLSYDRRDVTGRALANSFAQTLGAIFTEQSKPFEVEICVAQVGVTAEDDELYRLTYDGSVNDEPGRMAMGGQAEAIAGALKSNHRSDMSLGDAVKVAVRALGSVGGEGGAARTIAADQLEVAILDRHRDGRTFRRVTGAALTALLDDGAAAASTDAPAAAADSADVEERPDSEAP

T2: α/SalI 20S proteasome complex (Salinispora tropica, UniProt A4X3P0)
T2 sequence (A4X3P0 49-282): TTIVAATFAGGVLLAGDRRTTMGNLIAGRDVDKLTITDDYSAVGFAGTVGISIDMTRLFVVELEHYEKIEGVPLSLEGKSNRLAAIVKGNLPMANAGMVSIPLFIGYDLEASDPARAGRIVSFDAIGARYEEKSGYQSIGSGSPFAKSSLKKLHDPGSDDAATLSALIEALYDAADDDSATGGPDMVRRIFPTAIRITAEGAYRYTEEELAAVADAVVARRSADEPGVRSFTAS
T2 sequence (A4X745 1-260 partner): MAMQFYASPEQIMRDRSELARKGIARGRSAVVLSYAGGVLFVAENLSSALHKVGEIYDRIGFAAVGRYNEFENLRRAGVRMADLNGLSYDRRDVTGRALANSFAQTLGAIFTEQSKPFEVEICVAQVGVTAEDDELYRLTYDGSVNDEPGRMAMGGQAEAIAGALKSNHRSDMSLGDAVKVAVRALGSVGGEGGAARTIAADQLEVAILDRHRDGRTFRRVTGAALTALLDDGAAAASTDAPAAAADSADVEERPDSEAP

T3: α/β1 M45F proteasome complex (Salinispora tropica, UniProt A4X744, M98F)
T3 sequence (A4X744 54-279 M98F): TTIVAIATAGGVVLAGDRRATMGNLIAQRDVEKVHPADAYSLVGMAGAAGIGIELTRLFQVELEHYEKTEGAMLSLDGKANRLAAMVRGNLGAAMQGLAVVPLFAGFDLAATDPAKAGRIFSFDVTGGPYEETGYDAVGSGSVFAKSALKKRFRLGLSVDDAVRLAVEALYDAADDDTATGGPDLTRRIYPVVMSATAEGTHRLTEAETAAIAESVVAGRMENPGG
T3 sequence (A4X745 1-260 partner): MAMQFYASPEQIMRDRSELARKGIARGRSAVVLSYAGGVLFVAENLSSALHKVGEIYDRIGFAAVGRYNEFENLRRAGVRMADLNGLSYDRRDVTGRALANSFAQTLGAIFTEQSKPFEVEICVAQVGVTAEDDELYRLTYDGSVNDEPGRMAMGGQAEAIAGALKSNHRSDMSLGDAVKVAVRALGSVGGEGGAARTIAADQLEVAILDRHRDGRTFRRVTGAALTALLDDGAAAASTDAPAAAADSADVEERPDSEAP

T4: α/β1 A49V proteasome complex (Salinispora tropica, UniProt A4X744, A102V)
T4 sequence (A4X744 54-279 A102V): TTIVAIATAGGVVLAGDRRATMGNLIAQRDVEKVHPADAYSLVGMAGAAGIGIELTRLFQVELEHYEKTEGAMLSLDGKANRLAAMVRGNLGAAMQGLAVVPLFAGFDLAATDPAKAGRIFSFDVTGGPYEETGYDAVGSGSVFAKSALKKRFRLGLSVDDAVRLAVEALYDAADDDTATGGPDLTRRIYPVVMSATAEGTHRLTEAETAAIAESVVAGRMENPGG
T4 sequence (A4X745 1-260 partner): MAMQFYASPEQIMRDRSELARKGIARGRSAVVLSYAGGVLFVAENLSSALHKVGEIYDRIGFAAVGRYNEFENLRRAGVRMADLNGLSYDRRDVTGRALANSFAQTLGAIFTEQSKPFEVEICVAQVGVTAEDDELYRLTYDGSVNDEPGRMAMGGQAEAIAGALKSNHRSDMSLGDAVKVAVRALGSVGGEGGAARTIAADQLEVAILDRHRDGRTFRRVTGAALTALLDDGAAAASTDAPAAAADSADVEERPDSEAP

T5: α/β1 M45F/A49V proteasome complex (Salinispora tropica, UniProt A4X744, A102V/M98F)
T5 sequence (A4X744 54-279 M98F/A102V): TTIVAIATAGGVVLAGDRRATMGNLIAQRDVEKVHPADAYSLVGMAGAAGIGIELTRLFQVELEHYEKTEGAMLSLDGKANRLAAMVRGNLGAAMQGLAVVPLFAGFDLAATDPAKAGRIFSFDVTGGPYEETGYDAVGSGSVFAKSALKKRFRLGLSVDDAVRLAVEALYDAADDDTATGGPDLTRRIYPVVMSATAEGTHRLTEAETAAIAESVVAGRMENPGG
T5 sequence (A4X745 1-260 partner): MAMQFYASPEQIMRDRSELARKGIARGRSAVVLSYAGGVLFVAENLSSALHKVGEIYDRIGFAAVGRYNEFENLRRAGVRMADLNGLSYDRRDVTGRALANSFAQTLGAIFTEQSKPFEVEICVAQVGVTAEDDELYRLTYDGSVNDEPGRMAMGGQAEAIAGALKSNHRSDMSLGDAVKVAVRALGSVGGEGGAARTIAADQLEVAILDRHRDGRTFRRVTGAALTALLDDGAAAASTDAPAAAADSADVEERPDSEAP

T6: α/SalI F45M proteasome complex (Salinispora tropica, UniProt A4X3P0, F93M)
T6 sequence (A4X3P0 49-282 F93M): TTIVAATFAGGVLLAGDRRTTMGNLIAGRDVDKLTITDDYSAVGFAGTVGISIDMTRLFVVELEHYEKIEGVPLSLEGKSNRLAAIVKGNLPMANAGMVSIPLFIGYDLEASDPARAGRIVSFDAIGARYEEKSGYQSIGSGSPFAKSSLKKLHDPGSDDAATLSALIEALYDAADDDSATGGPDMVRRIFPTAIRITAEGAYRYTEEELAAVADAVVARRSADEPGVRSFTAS
T6 sequence (A4X745 1-260 partner): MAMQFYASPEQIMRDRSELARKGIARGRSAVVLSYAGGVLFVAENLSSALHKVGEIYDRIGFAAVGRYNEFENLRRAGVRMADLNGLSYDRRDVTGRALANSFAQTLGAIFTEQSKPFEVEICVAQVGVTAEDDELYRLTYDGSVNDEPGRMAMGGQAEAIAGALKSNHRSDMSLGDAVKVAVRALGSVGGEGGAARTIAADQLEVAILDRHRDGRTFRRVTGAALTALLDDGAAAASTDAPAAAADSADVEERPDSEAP


Experiments:
[1] = target: T1, α/β1 20S proteasome complex; assay: Proteasome inhibition; type: biochemical
[2] = target: T2, α/SalI 20S proteasome complex; assay: Proteasome inhibition; type: biochemical; details: for fold increase in IC50 with the α/SalI complex in comparison to the α/β1 complex (resistance): α/SalI versus α/β1
[3] = target: T3, α/β1 M45F proteasome complex; assay: Proteasome inhibition; type: biochemical
[4] = target: T4, α/β1 A49V proteasome complex; assay: Proteasome inhibition; type: biochemical
[5] = target: T5, α/β1 M45F/A49V proteasome complex; assay: Proteasome inhibition; type: biochemical
[6] = target: T6, α/SalI F45M proteasome complex; assay: Proteasome inhibition; type: biochemical
[7] = target: T1, α/β1 20S proteasome complex; assay: Time-dependence of inhibition, α/β1; type: biochemical; details: 0.5–100 μM inhibitor, Z-VKM-amc, 3.5 h, 30 °C
Method in brief: (§1)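 Purified S. tropica α/β1 or α/SalI complex (His6-α, E. coli-expressed) in 50 mM Tris-HCl pH 8.0. Test compound (0.5–100 μM final) and 40 μM Z-VKM-amc were pre-warmed to 30 °C. Pre-warmed enzyme was added to 20 μg ml−1 (27 nM) final. Fluorescence (ex 355/em 460 nm) was read every minute for 3.5 h at a constant 30 °C.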

[8] = target: T2, α/SalI 20S proteasome complex; assay: Time-dependence of inhibition, α/SalI; type: biochemical; details: 0.5–100 μM inhibitor, Z-VKM-amc, 3.5 h, 30 °C
Method in brief: as §1

[9] = target: T1, α/β1 20S proteasome complex; assay: Irreversibility of inhibition; type: biochemical; details: 250 μM inhibitor for 1.5 h at 30 °C, Z-VKM-amc
Method in brief: (§2)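 Recombinant S. tropica proteasome (His6-tagged α coexpressed with untagged β1 or SalI in E. coli BL21(DE3); Ni-NTA then size-exclusion purified). Enzyme at 20 μg ml−1 in 50 mM Tris-HCl pH 8.0 was held with 250 μM test compound or matching DMSO, 1.5 h, 30 °C. It was buffer-exchanged three times on 30 kDa cutoff filters, then added to 40 μM Z-VKM-amc. Fluorescence (ex 355/em 460 nm) was read every minute for 3 h at 30 °C.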

[10] = target: T2, α/SalI 20S proteasome complex; assay: Irreversibility of inhibition; type: biochemical; details: 250 μM inhibitor for 1.5 h at 30 °C, Z-VKM-amc
Method in brief: as §2

native gel or EMSA = target: the molecule itself; assay: native gel or EMSA
[11] = IC50, α/SalI complex, substrate Z-VKM-amc 40 μM, mean ± SD, N = 3

Molecule | IC50 [1] [µM] | IC50 [2] [µM] | IC50 [2, 11] [µM] | fold increase in IC50 with the α/SalI complex in comparison to the α/β1 complex (resistance) [2] | binding result (native gel or EMSA) | other results
C[C@@]12OC(=O)[C@]1([C@@H](O)[C@@H]1C=CCC1)NC(=O)[C@@H]2CCCl [Salinosporamide X7, salinosporamide X7] | 3.6 ± 0.2 | > 250 |  |  |  | 
C[C@@]12OC(=O)[C@]1([C@@H](O)C1CCC1)NC(=O)[C@@H]2CCCl [Salinosporamide X3, salinosporamide X3] | > 250 | > 250 |  |  |  | 
CC(C)C[C@H](NC(=O)[C@H](Cc1ccccc1)NC(=O)c1cnccn1)B(O)O [Bortezomib, bortezomib, reference compound] |  |  | 42.7 ± 3.4 | 13 fold |  | 
C[C@@]12OC(=O)[C@]1([C@@H](O)[C@@H]1C=CCCC1)NC(=O)[C@@H]2CCCl [Salinosporamide A, salinosporamide A] |  |  | 36.8 ± 2.4 | 16–30 fold and 30 fold |  | IC50 [3]: 1.2 ± 0.1 µM; IC50 [4]: 13.6 ± 2.2 µM; increase in IC50 of α/β1 A49V mutant ([4]; α/β1 A49V versus wild-type α/β1, Z-VKM-amc): greater than a ten-fold increase; IC50 [5]: 15.3 ± 2.2 µM; IC50 ([2]; IC50, α/SalI complex, substrate Suc-LLVY-amc 40 μM, mean ± SD, N = 3): 52 ± 3.5 µM; IC50 [6]: 45.5 ± 2.3 µM; time-dependence of inhibition [7]: time-dependent inhibition; time-dependence of inhibition [8]: time-dependent inhibition; recovery of proteolytic activity after buffer exchange to remove inhibitor [9]: no recovery of proteolytic activity; recovery of proteolytic activity after buffer exchange to remove inhibitor [10]: no recovery of proteolytic activity
CCC[C@H](O)[C@@]12NC(=O)[C@H](CCCl)[C@]1(C)OC2=O [Salinosporamide X5, salinosporamide X5] | > 250 | > 250 |  |  |  | 
CC[C@H]1C(=O)N[C@@]2([C@@H](O)[C@@H]3C=CCCC3)C(=O)O[C@@]12C [Salinosporamide B, salinosporamide B] |  |  | 139 ± 27.3 | 7 fold |  | 
CC(C)[C@H](O)[C@@]12NC(=O)[C@H](CCCl)[C@]1(C)OC2=O [Antiprotealide, antiprotealide] | 104 ± 7.2 | > 250 |  |  |  | 
Salinispora tropica CNB-440 20S proteasome α-subunit (Strop_2245) (natural protein, UniProt A4X745 1-260, looked up) MAMQFYASPEQIMRDRSELARKGIARGRSAVVLSYAGGVLFVAENLSSALHKVGEIYDRIGFAAVGRYNEFENLRRAGVRMADLNGLSYDRRDVTGRALANSFAQTLGAIFTEQSKPFEVEICVAQVGVTAEDDELYRLTYDGSVNDEPGRMAMGGQAEAIAGALKSNHRSDMSLGDAVKVAVRALGSVGGEGGAARTIAADQLEVAILDRHRDGRTFRRVTGAALTALLDDGAAAASTDAPAAAADSADVEERPDSEAP |  |  |  |  | binds | 
Salinispora tropica CNB-440 20S proteasome β-subunit β1 (Strop_2244) (natural protein, UniProt A4X744 54-279, looked up) TTIVAIATAGGVVLAGDRRATMGNLIAQRDVEKVHPADAYSLVGMAGAAGIGIELTRLFQVELEHYEKTEGAMLSLDGKANRLAAMVRGNLGAAMQGLAVVPLFAGFDLAATDPAKAGRIFSFDVTGGPYEETGYDAVGSGSVFAKSALKKRFRLGLSVDDAVRLAVEALYDAADDDTATGGPDLTRRIYPVVMSATAEGTHRLTEAETAAIAESVVAGRMENPGG |  |  |  |  | binds | 
SalI, proteasome β-subunit of the salinosporamide biosynthetic gene cluster (Strop_1015) (natural protein, Salinispora tropica CNB-440, UniProt A4X3P0 49-282, looked up) TTIVAATFAGGVLLAGDRRTTMGNLIAGRDVDKLTITDDYSAVGFAGTVGISIDMTRLFVVELEHYEKIEGVPLSLEGKSNRLAAIVKGNLPMANAGMVSIPLFIGYDLEASDPARAGRIVSFDAIGARYEEKSGYQSIGSGSPFAKSSLKKLHDPGSDDAATLSALIEALYDAADDDSATGGPDMVRRIFPTAIRITAEGAYRYTEEELAAVADAVVARRSADEPGVRSFTAS |  |  |  |  | binds | 
